From ChEMBL document CHEMBL1149101, “New antibacterial agents derived from the DNA gyrase inhibitor cyclothialidine” (J Med Chem, 2004)
In brackets after ≈: the same amount, converted by molar mass.

Legend:
Micrococcus luteus = assay: Minimum inhibitory concentration against Micrococcus luteus ATCC 8340; assay type: functional
Procedure, shortened: (§1)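 Agar dilution per NCCLS in BB2 agar + 1% Isovitalex + 7.5% sheep blood + menadione, compound added to melted medium at 50 °C. About 10⁴ CFU/spot from diluted overnight cultures, multipoint-inoculated.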

Neisseria meningitidis = assay: Minimum inhibitory concentration against Neisseria meningitides 69480; assay type: functional; procedure, shortened: as §1
[1] = biological target: DNA gyrase (Escherichia coli) (UniProt P0AES6+P0AES4)
Escherichia coli = assay: Minimum inhibitory concentration against Escherichia coli 25922; assay type: functional
Procedure, shortened: (§2)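 NCCLS agar dilution on Mueller–Hinton agar, compound incorporated into melted medium at 50 °C. Inoculum about 10⁴ CFU/spot from diluted overnight cultures, multipoint-applied.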

Enterococcus faecalis = assay: Minimum inhibitory concentration against Enterococcus faecalis 6; assay type: functional; procedure, shortened: as §2
Staphylococcus aureus [2] = assay: Minimum inhibitory concentration against Staphylococcus aureus Smith; assay type: functional; procedure, shortened: as §2
Staphylococcus aureus [3] = assay: Minimum inhibitory concentration against Staphylococcus aureus ATCC 25923; assay type: functional; procedure, shortened: as §2
[4] = test system: Stenotrophomonas maltophilia; assay: Minimum inhibitory concentration against Xanthomonas maltophilia AC739; assay type: functional; procedure, shortened: as §2
[5] = test system: Staphylococcus epidermidis; assay: Minimum inhibitory concentration against Staphylococcus epidermidis 16/2; assay type: functional; procedure, shortened: as §2
Streptococcus pyogenes = assay: Minimum inhibitory concentration against Streptococcus pyogenes b15; conditions: Streptococcus pyogenes; read-out: MIC
Staphylococcus aureus [6] = assay: Minimum inhibitory concentration against Staphylococcus aureus 887; assay type: functional; procedure, shortened: as §1
Staphylococcus aureus [7] = assay: Minimum inhibitory concentration against Staphylococcus aureus; assay type: functional
[8] = Range for minimum inhibitory concentration against Staphylococcus aureus; 0.5->[…]; assay type: functional
[9] = Staphylococcus aureus, read-out: MIC
[10] = Staphylococcus aureus, ATCC 25923, read-out: MIC

MIC (Micrococcus luteus) [µg/mL] | MIC (Neisseria meningitidis) [µg/mL] | MNEC [1] [µg/mL] | Compound | also measured
128 (≈ 264 µM) | 128 (≈ 264 µM) | 4 | COC(=O)[C@H]1CSCc2c(O)cc(O)c(C)c2C(=O)OC[C@H](NC(=O)OC(C)(C)C)C(=O)N1 | 
> 128 |  | 20 | Cc1c(O)cc(O)c2c1C(=O)OCCC(=O)NCCSC2 | 
 |  | 0.01 | COC(=O)[C@@H]1CSCc2c(O)cc(OC)c(C)c2C(=O)OCCCC/C(S)=N/1 | MIC (Escherichia coli): > 64 µg/mL; MIC (Enterococcus faecalis): 1 µg/mL (≈ 2.34 µM); MIC (Staphylococcus aureus [2]): 0.25 µg/mL (≈ 0.585 µM); MIC (Staphylococcus aureus [2]; [9]): 0.25 µg/mL (≈ 0.585 µM); MIC (Staphylococcus aureus [3]): 0.5 µg/mL (≈ 1.17 µM); MIC (Staphylococcus aureus [3]; [10]): 0.5 µg/mL (≈ 1.17 µM); MIC [4]: 8 µg/mL (≈ 18.7 µM); MIC [5]: < 0.12 µg/mL; MIC (Streptococcus pyogenes): 1 µg/mL (≈ 2.34 µM)
> 128 | 128 (≈ 257 µM) | > 1 | COC(=O)[C@@H]1CSCc2c(OC)cc(O)c(C)c2C(=O)OCC(NC(=O)OC(C)(C)C)C(=O)N1 (stereo not given in full) | 
32 (≈ 75 µM) |  | 1 | Cc1c(O)cc(O)c2c1C(=O)OCC(NC(=O)OC(C)(C)C)C(=O)NCCSC2 (stereo not given) | 
64 (≈ 161 µM) | 64 (≈ 161 µM) | 4 | COC(=O)[C@@H]1CSCc2c(O)cc(OC)c(C)c2C(=O)OC[C@@H](C)C(=O)N1 | MIC (Staphylococcus aureus [6]): > 64 µg/mL; MIC (Streptococcus pyogenes): > 64 µg/mL
 |  | 0.2 | COC(=O)c1c(C)c(OC)cc(O)c1CSC[C@H](/N=C(/C)S)C(=O)OC | MIC (Staphylococcus aureus [2]; [9]): 8 µg/mL (≈ 19.9 µM); MIC (Staphylococcus aureus [3]; [10]): 16 µg/mL (≈ 39.8 µM)
 |  | 0.5 | COC(=O)[C@@H]1CSCc2c(O)cc(OC)c(C)c2C(=O)OCCCCCC/C(S)=N/1 | MIC (Staphylococcus aureus [2]; [9]): 16 µg/mL (≈ 35.1 µM); MIC (Staphylococcus aureus [3]; [10]): 16 µg/mL (≈ 35.1 µM)
16 (≈ 35.1 µM) |  | 0.2 | COC(=O)[C@@H]1CSCc2c(O)cc(O)c(C)c2C(=O)OCC(NC(=O)CCO)C(=O)N1 (stereo not given in full) | MIC (Staphylococcus aureus [6]): > 64 µg/mL; MIC (Streptococcus pyogenes): > 64 µg/mL
128 (≈ 264 µM) | 128 (≈ 264 µM) | 10 | COC(=O)[C@@H]1CSCc2c(O)cc(O)c(C)c2C(=O)OC[C@H](NC(=O)OC(C)(C)C)C(=O)N1 | 
 |  | 0.4 | COC(=O)[C@@H]1CSCc2c(O)cc(OC)c(C)c2C(=O)OCCC/C(S)=N/1 | MIC (Staphylococcus aureus [2]; [9]): 2 µg/mL (≈ 4.84 µM); MIC (Staphylococcus aureus [3]; [10]): 4 µg/mL (≈ 9.67 µM)
> 128 | > 128 | > 100 | COC(=O)[C@@H]1CSCc2c(N)cccc2C(=O)OCC(NC(=O)[C@H](CO)NC(=O)OC(C)(C)C)C(=O)N1 (stereo not given in full) | 
> 64 |  | 1 | COC(=O)[C@@H]1CSCc2c(O)cc(O)c(C)c2C(=O)OC[C@H](N)C(=O)N1 | MIC (Staphylococcus aureus [6]): > 64 µg/mL
64 (≈ 110 µM) |  | 2.5 | COC(=O)[C@@H]1CSCc2c(O)cc(O)c(C)c2C(=O)OC[C@H](NC(=O)[C@@H]2CCCN2C(=O)OC(C)(C)C)C(=O)N1 | MIC (Staphylococcus aureus [6]): > 64 µg/mL; MIC (Streptococcus pyogenes): > 64 µg/mL

More lines, now with the values behind:

Compound | MIC (Micrococcus luteus) [µg/mL] | MIC (Neisseria meningitidis) [µg/mL] | MNEC [1] [µg/mL] | also measured
COC(=O)[C@@H]1CSCc2c(O)cc(O)c(C)c2C(=O)OCC(NC(=O)[C@@H]2C(O)CCN2C(=O)OC(C)(C)C)C(=O)N1 (stereo not given in full) | 8 (≈ 13.4 µM) | 64 (≈ 107 µM) | 0.05 | MIC (Staphylococcus aureus [6]): > 64 µg/mL; MIC (Streptococcus pyogenes): 32 µg/mL (≈ 53.5 µM)
COC(=O)[C@@H]1CSCc2c(O)cc(OC)c(C)c2C(=O)OCCCCCCCCC(=O)N1 |  |  | > 1 | 
CC[C@H]1OC(=O)[C@H](C)[C@@H](O[C@H]2C[C@@](C)(OC)[C@@H](O)[C@H](C)O2)[C@H](C)[C@@H](O[C@@H]2O[C@H](C)C[C@H](N(C)C)[C@H]2O)[C@](C)(O)C[C@@H](C)C(=O)[C@H](C)[C@@H](O)[C@]1(C)O [ERYTHROMYCIN] |  |  |  | MIC50 (Staphylococcus aureus [7]): > 16 µg/mL; MIC90 (Staphylococcus aureus [7]): > 16 µg/mL; Range [8]: 16 µg/mL
COC(=O)[C@@H]1CSCc2ccc(O)c(C)c2C(=O)OCC(NC(=O)OC(C)(C)C)C(=O)N1 (stereo not given in full) | > 128 |  | > 100 | 
COC(=O)[C@@H]1CSCc2cccc(C)c2C(=O)OCC(NC(=O)OC(C)(C)C)C(=O)N1 (stereo not given in full) |  |  | > 1 | 
COC(=O)[C@@H]1CSCc2c(O)ccc(C)c2C(=O)OCC(NC(=O)OC(C)(C)C)C(=O)N1 (stereo not given in full) | 32 (≈ 68.3 µM) |  | 1 | 
COC(=O)[C@@H]1CSCc2c(O)cc(O)c(C)c2C(=O)OC[C@H](NC(C)=O)C(=O)N1 | 128 (≈ 300 µM) | 32 (≈ 75 µM) | 0.4 | MIC (Staphylococcus aureus [6]): > 64 µg/mL; MIC (Streptococcus pyogenes): > 64 µg/mL
COC(=O)[C@@H]1CSCc2ccccc2C(=O)OCC(NC(=O)OC(C)(C)C)C(=O)N1 (stereo not given in full) |  |  | > 1 | 
COC(=O)[C@@H]1CSCc2c(O)cc(O)cc2C(=O)OCC(NC(=O)OC(C)(C)C)C(=O)N1 (stereo not given in full) | 128 (≈ 272 µM) | 128 (≈ 272 µM) | 0.5 | 
COc1cc(O)c2c(c1C)C(=O)O[C@H](CO)C/C(S)=N/[C@H](c1nc(C)no1)CSC2 |  |  | 0.01 | 
